Measurements as given in ChEMBL document CHEMBL3872252, “New bithiazolyl hydrazones: Novel synthesis, characterization and antitubercular evaluation” (Bioorg Med Chem Lett, 2017).
Values after ≈ are worked out from the molar mass of the structure shown.

Key:
[1] = Cytotoxicity against human THP1 cells by MTT assay; type: toxicity, cell-based, THP-1; conditions: for GI50: THP1 cells; for GI90: thp-1
[2] = Antitubercular activity against Mycobacterium tuberculosis H37Ra ATCC 25177 active stage infected in human THP1 cells measured on day 8 by nitrate reductase assay; type: functional, THP-1; conditions: ATCC 25177, 192 h
Bacillus subtilis [3] = test: Growth inhibition of Bacillus subtilis at 10 ug/ml; type: functional; conditions: read-out: GI
[4] = Selectivity index, ratio of GI50 for human MCF7 cells to MIC90 for Mycobacterium tuberculosis H37Ra ATCC 25177 active stage; type: toxicity, cell-based; conditions: read-out: Selectivity Index
Summary of the method: (§1)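 Cytotoxicity was measured on human MCF-7, HCT116 and THP-1 cells by MTT assay, with paclitaxel as reference. GI50 is the concentration inhibiting 50% of cell growth. The selectivity index is GI50 for the given cell line divided by MIC90 for the given mycobacterial strain and stage.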

[5] = Antitubercular activity against Mycobacterium bovis BCG ATCC 35743 dormant stage measured on day 12 by nitrate reductase based two-fold dilution assay; type: functional, Mycobacterium bovis BCG str. ATCC 35743; conditions: Mycobacterium tuberculosis variant bovis BCG, ATCC 35743, 288 h
[6] = Selectivity index, ratio of GI50 for human HCT116 cells to MIC90 for Mycobacterium bovis BCG ATCC 35743 dormant stage; type: toxicity, cell-based, HCT-116; conditions: read-out: Selectivity Index
Summary of the method: (§2)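 Cytotoxicity was measured on human MCF-7, HCT116 and THP-1 cells by MTT assay, with paclitaxel as reference. The selectivity index is GI50 for the given cell line divided by MIC90 for the given mycobacterial strain and stage.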

[7] = Antitubercular activity against Mycobacterium tuberculosis H37Ra ATCC 25177 dormant stage measured on day 12 by XTT reduction menadione based two-fold dilution assay; type: functional; conditions: ATCC 25177, 288 h
Summary of the method: (§3)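 M. tuberculosis H37Ra ATCC 25177 was exposed to 0.7–100 μg/mL in two-fold steps (0.7, 1.5, 3.1 … 100). Active stage was read after 8 days and dormant stage after 12 days of incubation. Inhibition was read by XTT reduction menadione assay (XRMA), absorbance 470 nm. MIC90 is the concentration giving ≥90% inhibition (µg/mL).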

Staphylococcus aureus [8] = test: Growth inhibition of Staphylococcus aureus at 30 ug/ml; type: functional; conditions: read-out: GI
[9] = Antitubercular activity against Mycobacterium tuberculosis H37Ra ATCC 25177 dormant stage infected in human THP1 cells measured on day 12 by nitrate reductase assay; type: functional, THP-1; conditions: ATCC 25177, 288 h
Escherichia coli [10] = test: Growth inhibition of Escherichia coli at 10 ug/ml; type: functional; conditions: read-out: GI
[11] = Cytotoxicity against human HCT116 cells by MTT assay; type: toxicity, cell-based, HCT-116; conditions: for GI50: HCT116 cells; for GI90: hct-116
[12] = Selectivity index, ratio of GI50 for human MCF7 cells to MIC90 for Mycobacterium tuberculosis H37Ra ATCC 25177 dormant stage; type: toxicity, cell-based; conditions: read-out: Selectivity Index; summary of the method: as §2
[13] = Selectivity index, ratio of GI50 for human THP1 cells to MIC90 for Mycobacterium bovis BCG ATCC 35743 active stage; type: toxicity, cell-based, THP-1; conditions: read-out: Selectivity Index; summary of the method: as §1
[14] = Selectivity index, ratio of GI50 for human MCF7 cells to MIC90 for Mycobacterium bovis BCG ATCC 35743 dormant stage; type: toxicity, cell-based; conditions: read-out: Selectivity Index; summary of the method: as §2
[15] = Selectivity index, ratio of GI50 for human HCT116 cells to MIC90 for Mycobacterium tuberculosis H37Ra ATCC 25177 active stage; type: toxicity, cell-based, HCT-116; conditions: read-out: Selectivity Index; summary of the method: as §1
Pseudomonas aeruginosa [16] = test: Growth inhibition of Pseudomonas aeruginosa at 30 ug/ml; type: functional; conditions: read-out: GI
[17] = Selectivity index, ratio of GI50 for human THP1 cells to MIC90 for Mycobacterium tuberculosis H37Ra ATCC 25177 dormant stage; type: toxicity, cell-based, THP-1; conditions: read-out: Selectivity Index; summary of the method: as §2
[18] = Selectivity index, ratio of GI50 for human THP1 cells to MIC90 for Mycobacterium tuberculosis H37Ra ATCC 25177 active stage; type: toxicity, cell-based, THP-1; conditions: read-out: Selectivity Index; summary of the method: as §1
[19] = Selectivity index, ratio of GI50 for human MCF7 cells to MIC90 for Mycobacterium bovis BCG ATCC 35743 active stage; type: toxicity, cell-based; conditions: read-out: Selectivity Index; summary of the method: as §1
[20] = Antitubercular activity against Mycobacterium bovis BCG ATCC 35743 active stage measured on day 8 by nitrate reductase based two-fold dilution assay; type: functional, Mycobacterium bovis BCG str. ATCC 35743; conditions: Mycobacterium tuberculosis variant bovis BCG, ATCC 35743, 192 h
[21] = Cytotoxicity against human MCF7 cells by MTT assay; type: toxicity, cell-based; conditions: for GI50: MCF7 cells; for GI90: mcf7
Staphylococcus aureus [22] = test: Growth inhibition of Staphylococcus aureus at 10 ug/ml; type: functional; conditions: read-out: GI
Staphylococcus aureus [23] = test: Growth inhibition of Staphylococcus aureus at 3 ug/ml; type: functional; conditions: read-out: GI
Summary of the method: (§4)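 Screened against Gram-negative E. coli and P. aeruginosa and Gram-positive S. aureus and B. subtilis. Compound was tested at 3 µg/ml, and the read-out is percent growth inhibition.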

[24] = Antitubercular activity against Mycobacterium tuberculosis H37Ra ATCC 25177 active stage measured on day 8 by XTT reduction menadione based two-fold dilution assay; type: functional; conditions: ATCC 25177, 192 h; summary of the method: as §3
[25] = Selectivity index, ratio of GI50 for human HCT116 cells to MIC90 for Mycobacterium tuberculosis H37Ra ATCC 25177 dormant stage; type: toxicity, cell-based, HCT-116; conditions: read-out: Selectivity Index; summary of the method: as §2
Pseudomonas aeruginosa [26] = test: Growth inhibition of Pseudomonas aeruginosa at 3 ug/ml; type: functional; conditions: read-out: GI; summary of the method: as §4
[27] = Selectivity index, ratio of GI50 for human THP1 cells to MIC90 for Mycobacterium bovis BCG ATCC 35743 dormant stage; type: toxicity, cell-based, THP-1; conditions: read-out: Selectivity Index; summary of the method: as §2
[28] = Selectivity index, ratio of GI50 for human HCT116 cells to MIC90 for Mycobacterium bovis BCG ATCC 35743 active stage; type: toxicity, cell-based, HCT-116; conditions: read-out: Selectivity Index; summary of the method: as §1
Escherichia coli [29] = test: Growth inhibition of Escherichia coli at 30 ug/ml; type: functional; conditions: read-out: GI
Bacillus subtilis [30] = test: Growth inhibition of Bacillus subtilis at 30 ug/ml; type: functional; conditions: read-out: GI
Bacillus subtilis [31] = test: Growth inhibition of Bacillus subtilis at 3 ug/ml; type: functional; conditions: read-out: GI; summary of the method: as §4
Pseudomonas aeruginosa [32] = test: Growth inhibition of Pseudomonas aeruginosa at 10 ug/ml; type: functional; conditions: read-out: GI
Escherichia coli [33] = test: Growth inhibition of Escherichia coli at 3 ug/ml; type: functional; conditions: read-out: GI; summary of the method: as §4

Structure (SMILES): C/C(=N\Nc1nc(-c2ccc(Cl)cc2)cs1)c1sc(C)nc1C
- GI50 [1]: > 100 µg/mL
- GI90 [1]: > 100 µg/mL
- MIC90 [2]: > 100 µg/mL
- inhibition of growth at 10 µg/mL (Bacillus subtilis [3]): 58.9%
- selectivity ratio [4]: 3
- IC50 [5]: 3.06 µg/mL (≈ 8.43 µM)
- MIC90 [5]: 17 µg/mL (≈ 46.7 µM)
- selectivity ratio [6]: 6
- IC50 [7]: 9.02 µg/mL (≈ 24.9 µM)
- MIC90 [7]: > 100 µg/mL
- inhibition of growth at 30 µg/mL (Staphylococcus aureus [8]): 66.3%
- MIC90 [9]: > 100 µg/mL
- inhibition of growth at 10 µg/mL (Escherichia coli [10]): 63.9%
- GI50 [11]: > 100 µg/mL
- GI90 [11]: > 100 µg/mL
- selectivity ratio [12]: 1
- selectivity ratio [13]: 6
- selectivity ratio [14]: 6
- selectivity ratio [15]: 3
- inhibition of growth at 30 µg/mL (Pseudomonas aeruginosa [16]): 66.9%
- selectivity ratio [17]: 1
- selectivity ratio [18]: 3
- selectivity ratio [19]: 6
- IC50 [20]: 1.95 µg/mL (≈ 5.37 µM)
- MIC90 [20]: 16.1 µg/mL (≈ 44.2 µM)
- GI50 [21]: > 100 µg/mL
- GI90 [21]: > 100 µg/mL
- inhibition of growth at 10 µg/mL (Staphylococcus aureus [22]): 61.7%
- inhibition of growth at 3 µg/mL (Staphylococcus aureus [23]): 50.9%
- IC50 [24]: 11.9 µg/mL (≈ 32.8 µM)
- MIC90 [24]: > 100 µg/mL
- selectivity ratio [25]: 1
- inhibition of growth at 3 µg/mL (Pseudomonas aeruginosa [26]): 50.9%
- selectivity ratio [27]: 6
- selectivity ratio [28]: 6
- inhibition of growth at 30 µg/mL (Escherichia coli [29]): 68.4%
- inhibition of growth at 30 µg/mL (Bacillus subtilis [30]): 63.8%
- inhibition of growth at 3 µg/mL (Bacillus subtilis [31]): 47.1%
- inhibition of growth at 10 µg/mL (Pseudomonas aeruginosa [32]): 61.6%
- inhibition of growth at 3 µg/mL (Escherichia coli [33]): 54%

Structure (SMILES): C/C(=N\Nc1nc(-c2ccc(F)cc2)cs1)c1sc(C)nc1C
- GI50 [1]: > 100 µg/mL
- GI90 [1]: > 100 µg/mL
- MIC90 [2]: 57 µg/mL (≈ 165 µM)
- inhibition of growth at 10 µg/mL (Bacillus subtilis [3]): 74.1%
- selectivity ratio [4]: 4
- IC50 [5]: 6.04 µg/mL (≈ 17.4 µM)
- MIC90 [5]: 10.4 µg/mL (≈ 30.1 µM)
- selectivity ratio [6]: 10
- IC50 [7]: 2.04 µg/mL (≈ 5.89 µM)
- MIC90 [7]: 53.8 µg/mL (≈ 155 µM)
- inhibition of growth at 30 µg/mL (Staphylococcus aureus [8]): 83.5%
- MIC90 [9]: 44.3 µg/mL (≈ 128 µM)
- inhibition of growth at 10 µg/mL (Escherichia coli [10]): 77.3%
- GI50 [11]: > 100 µg/mL
- GI90 [11]: > 100 µg/mL
- selectivity ratio [12]: 2
- selectivity ratio [13]: 11
- selectivity ratio [14]: 10
- selectivity ratio [15]: 4
- inhibition of growth at 30 µg/mL (Pseudomonas aeruginosa [16]): 81.7%
- selectivity ratio [17]: 2
- selectivity ratio [18]: 4
- selectivity ratio [19]: 11
- IC50 [20]: 6 µg/mL (≈ 17.3 µM)
- MIC90 [20]: 9.29 µg/mL (≈ 26.8 µM)
- GI50 [21]: > 100 µg/mL
- GI90 [21]: > 100 µg/mL
- inhibition of growth at 10 µg/mL (Staphylococcus aureus [22]): 75.9%
- inhibition of growth at 3 µg/mL (Staphylococcus aureus [23]): 61.6%
- IC50 [24]: 2.67 µg/mL (≈ 7.71 µM)
- MIC90 [24]: 25.3 µg/mL (≈ 72.9 µM)
- selectivity ratio [25]: 2
- inhibition of growth at 3 µg/mL (Pseudomonas aeruginosa [26]): 62%
- selectivity ratio [27]: 10
- selectivity ratio [28]: 11
- inhibition of growth at 30 µg/mL (Escherichia coli [29]): 84.3%
- inhibition of growth at 30 µg/mL (Bacillus subtilis [30]): 82.2%
- inhibition of growth at 3 µg/mL (Bacillus subtilis [31]): 58.6%
- inhibition of growth at 10 µg/mL (Pseudomonas aeruginosa [32]): 76.8%
- inhibition of growth at 3 µg/mL (Escherichia coli [33]): 64%

Structure (SMILES): C/C(=N\NC(N)=S)c1sc(C)nc1C
- GI50 [1]: > 100 µg/mL
- GI90 [1]: > 100 µg/mL
- MIC90 [2]: > 100 µg/mL
- inhibition of growth at 10 µg/mL (Bacillus subtilis [3]): 73.5%
- selectivity ratio [4]: 1
- IC50 [5]: 5.09 µg/mL (≈ 22.3 µM)
- MIC90 [5]: > 100 µg/mL
- selectivity ratio [6]: 1
- IC50 [7]: 0.19 µg/mL (≈ 0.832 µM)
- MIC90 [7]: 30.5 µg/mL (≈ 134 µM)
- inhibition of growth at 30 µg/mL (Staphylococcus aureus [8]): 84.2%
- MIC90 [9]: > 100 µg/mL
- inhibition of growth at 10 µg/mL (Escherichia coli [10]): 76.8%
- GI50 [11]: > 100 µg/mL
- GI90 [11]: > 100 µg/mL
- selectivity ratio [12]: 3
- selectivity ratio [13]: 1
- selectivity ratio [14]: 1
- selectivity ratio [15]: 1
- inhibition of growth at 30 µg/mL (Pseudomonas aeruginosa [16]): 85.4%
- selectivity ratio [17]: 3
- selectivity ratio [18]: 1
- selectivity ratio [19]: 1
- IC50 [20]: 4.42 µg/mL (≈ 19.4 µM)
- MIC90 [20]: > 100 µg/mL
- GI50 [21]: > 100 µg/mL
- GI90 [21]: > 100 µg/mL
- inhibition of growth at 10 µg/mL (Staphylococcus aureus [22]): 75.4%
- inhibition of growth at 3 µg/mL (Staphylococcus aureus [23]): 64.2%
- IC50 [24]: 0.21 µg/mL (≈ 0.92 µM)
- MIC90 [24]: > 100 µg/mL
- selectivity ratio [25]: 3
- inhibition of growth at 3 µg/mL (Pseudomonas aeruginosa [26]): 64.7%
- selectivity ratio [27]: 1
- selectivity ratio [28]: 1
- inhibition of growth at 30 µg/mL (Escherichia coli [29]): 85%
- inhibition of growth at 30 µg/mL (Bacillus subtilis [30]): 82.9%
- inhibition of growth at 3 µg/mL (Bacillus subtilis [31]): 61.5%
- inhibition of growth at 10 µg/mL (Pseudomonas aeruginosa [32]): 76.3%
- inhibition of growth at 3 µg/mL (Escherichia coli [33]): 66.4%
